{"data": "Measured values collected from several papers", "target": "cAMP-dependent protein kinase catalytic subunit beta (PRKACB, Homo sapiens, UniProt P22694)"}
{"Structure (SMILES)": "C[C@@H]1CCN(c2nccc(-c3cnn4ncccc34)n2)C1", "effect on": "binding", "method": "competition with immobilised ligand", "tested at": "1 µM", "remaining binding [%]": 72}
{"Structure (SMILES)": "CNC(=O)[C@@H]1CC[C@@H](n2c(-c3ccc4cnccc4c3)nc3ccc(C(=O)NCc4cccc(C(N)=O)c4)cc32)C1", "effect on": "binding", "method": "competition with immobilised ligand", "tested at": "1 µM", "remaining binding [%]": 100}
{"Structure (SMILES)": "CS(=O)(=O)N1CCCC(NC(=O)[C@H](CCC2CCCCC2)NC(=O)c2ccc(CNc3ncnc4c3nnn4-c3ccccc3)cc2)C1 (stereo partly drawn)", "effect on": "cell-free assay", "method": "competition with immobilised ligand", "tested at": "0.1 µM", "remaining binding [%]": 92}
{"Structure (SMILES)": "O=C(c1ccc(Nc2ncc(Cl)c(-c3ccc(Cl)s3)n2)cc1)N1CCC(N2CCCC2)CC1", "effect on": "binding", "method": "competition with immobilised ligand", "tested at": "1 µM", "remaining binding [%]": 100}
{"Structure (SMILES)": "O=C(NCC1CCOCC1)c1n[nH]cc1NC(=O)c1c(F)cccc1F", "effect on": "binding", "method": "competition with immobilised ligand", "tested at": "1 µM", "remaining binding [%]": 97}
{"Structure (SMILES)": "O=C(NCCCN1CCOCC1)c1ccc(Nc2nccc(-c3cc4ccccc4s3)n2)cc1", "effect on": "binding", "method": "competition with immobilised ligand", "tested at": "1 µM", "remaining binding [%]": 100}
{"Structure (SMILES)": "COc1cnc(Nc2cccc(S(N)(=O)=O)c2)nc1N1CCN(c2ccccc2)C(=O)C1", "effect on": "binding", "method": "competition with immobilised ligand", "tested at": "1 µM", "remaining binding [%]": 99}
{"Structure (SMILES)": "CN(C)c1nccc(-c2cnc3ncccn23)n1", "effect on": "binding", "method": "competition with immobilised ligand", "tested at": "1 µM", "remaining binding [%]": 82}
{"Structure (SMILES)": "c1cncc(-c2cccc(Nc3nccc(NC4CCCCC4)n3)c2)c1", "effect on": "binding", "method": "competition with immobilised ligand", "tested at": "10 µM", "remaining binding [%]": 56}
{"Structure (SMILES)": "CN(c1nccc(-c2cnn3ncccc23)n1)C1CC1", "effect on": "binding", "tested at": "1 µM", "remaining binding [%]": 99}
{"Structure (SMILES)": "FC(F)(F)Oc1cccc(-c2cnc3ccc(-c4ccncc4)nn23)c1", "effect on": "cell-free assay", "method": "competition with immobilised ligand", "tested at": "5 µM", "remaining binding [%]": 98}
{"Structure (SMILES)": "C[C@@H]1CN(c2cc(-c3n[nH]c4ccc(OC5(C)CC5)cc34)ncn2)C[C@H](C)O1", "effect on": "cell-free assay", "method": "competition with immobilised ligand", "tested at": "0.1 µM", "remaining binding [%]": 91}
{"Structure (SMILES)": "CC1CCCN1c1nccc(-c2cnn3ncccc23)n1 (stereo not drawn)", "effect on": "binding", "method": "competition with immobilised ligand", "tested at": "1 µM", "remaining binding [%]": 89}
{"Structure (SMILES)": "COc1cc(-c2cn(C3CCc4c(F)cccc4N(CC(F)(F)F)C3=O)nn2)ccc1-n1cnc(C)c1 (stereo not drawn)", "effect on": "cell-free assay", "method": "competition with immobilised ligand", "tested at": "1 µM", "remaining binding [%]": 95}
{"Structure (SMILES)": "c1cnn2ncc(-c3ccnc(N4CCC45COC5)n3)c2c1", "effect on": "binding", "method": "competition with immobilised ligand", "tested at": "1 µM", "remaining binding [%]": 92}
{"Structure (SMILES)": "Cc1nc(Cc2cccc(C(F)(F)F)c2)sc1-c1ccc(C(N)=O)nc1", "effect on": "cell-free assay", "method": "competition with immobilised ligand", "tested at": "1 µM", "remaining binding [%]": 92}
{"Structure (SMILES)": "CN(C)c1nccc(-c2cnn3ncccc23)n1", "effect on": "binding", "method": "competition with immobilised ligand", "tested at": "1 µM", "remaining binding [%]": 76}
{"Structure (SMILES)": "O=C(O)[C@@H]1[C@@H](Cn2nnc3ccccc3c2=O)CC[C@H]1C(=O)c1ccc(OCCC2CCOCC2)cc1", "effect on": "cell-free assay", "method": "competition with immobilised ligand", "tested at": "1 µM", "remaining binding [%]": 100}
{"Structure (SMILES)": "O=C(c1ccc(Nc2ncc(Cl)c(-c3cc4ccccc4s3)n2)cc1)N1CCC(N2CCCC2)CC1", "effect on": "binding", "method": "competition with immobilised ligand", "tested at": "1 µM", "remaining binding [%]": 98}
{"Structure (SMILES)": "CN(C)CC#Cc1ccc(OCCCc2sc(N3CCc4cccc(C(=O)Nc5nc6ccccc6s5)c4C3)nc2C(=O)O)c(F)c1", "effect on": "cell-free assay", "method": "competition with immobilised ligand", "tested at": "1 µM", "remaining binding [%]": 100}
{"Structure (SMILES)": "Nc1ncc2c(n1)-c1c([nH]c3ccc(C#CC4CC4)cc13)CCCC2", "effect on": "binding", "method": "competition with immobilised ligand", "tested at": "1 µM", "remaining binding [%]": 86}
